Measured values published in ChEMBL document CHEMBL1124798, “Design of peptidomimetic delta opioid receptor antagonists using the message-address concept” (J Med Chem, 1990).

Each molecule was assayed against Mu-type opioid receptor (Cavia porcellus) (UniProt P97266) (assay: Antagonist potency was determined as the ratio of [antagonist] to (IC50 ratio-1) for Opioid receptor mu 1). Conditions: not given.
Type: functional
Procedure, shortened: (§1)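 Ke (nM) = [antagonist]/(IC50 ratio − 1). IC50 ratio is agonist IC50 with antagonist over the control IC50 in the same preparation. Antagonist preincubated 15 min. Agonists: DADLE in mouse vas deferens (δ); morphine (μ) and ethylketazocine (κ) in guinea pig ileum. n ≥ 3.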

Mu-type opioid receptor (Cavia porcellus), sequence (P97266 whole entry): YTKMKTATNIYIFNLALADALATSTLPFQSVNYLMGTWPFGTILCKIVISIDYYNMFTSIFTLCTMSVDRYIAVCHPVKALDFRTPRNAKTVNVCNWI

Compound | Ke [nM]
CC(=O)O[C@@]12Cc3c([nH]c4ccccc34)[C@@H]3Oc4c(O)ccc5c4[C@@]31CCN(CC1CC1)[C@@H]2C5 | > 263
CCOc1cccc2c3c([nH]c12)[C@@H]1Oc2c(O)ccc4c2[C@@]12CCN(CC1CC1)[C@H](C4)[C@]2(O)C3 | 13
Oc1ccc2c3c1O[C@H]1c4[nH]c5cc6ccccc6cc5c4C[C@@]4(O)[C@@H](C2)N(CC2CC2)CC[C@]314 | > 118
CN1CC[C@]23c4c5ccc(O)c4O[C@H]2c2[nH]c4ccccc4c2C[C@@]3(O)[C@H]1C5 [OXYMORPHINDOLE] | > 111
Cc1ccc2c3c([nH]c2c1)[C@@H]1Oc2c(O)ccc4c2[C@@]12CCN(CC1CC1)[C@H](C4)[C@]2(O)C3 | 55

The molecules below were run against T1, Kappa-type opioid receptor (Cavia porcellus, UniProt P41144) (assay: Binding affinity was measured by the displacement of [3H]- EK in guinea pig brain membrane of Opioid receptor kappa 1). Conditions: not given.
Type: cell membranes
Procedure, shortened: (§2)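 Radioligand displacement from guinea pig brain membranes, modified Werling method. μ sites: [3H]DAMGO. δ sites: [3H]DADLE with 1 μM DAMGO. κ sites: [3H]ethylketazocine with 1 μM DAMGO.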

T1 sequence (P41144 whole entry): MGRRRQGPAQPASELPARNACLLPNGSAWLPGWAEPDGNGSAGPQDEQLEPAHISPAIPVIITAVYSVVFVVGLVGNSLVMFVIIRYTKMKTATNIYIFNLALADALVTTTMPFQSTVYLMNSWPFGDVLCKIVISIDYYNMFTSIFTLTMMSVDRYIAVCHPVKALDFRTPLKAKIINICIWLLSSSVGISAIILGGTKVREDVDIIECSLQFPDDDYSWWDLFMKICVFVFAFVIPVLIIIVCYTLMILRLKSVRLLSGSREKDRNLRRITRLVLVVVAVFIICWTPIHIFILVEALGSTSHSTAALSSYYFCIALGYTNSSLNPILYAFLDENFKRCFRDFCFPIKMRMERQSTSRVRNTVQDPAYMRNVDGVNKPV

Compound | Ki [nM]
CN1CC[C@]23c4c5ccc(O)c4O[C@H]2c2[nH]c4ccccc4c2C[C@@]3(O)[C@H]1C5 [OXYMORPHINDOLE] | 4470

These molecules were tested against Kappa-type opioid receptor (Cavia porcellus) (UniProt P41144) (assay: Opioid receptor kappa 1 antagonistic activity was measured by the displacement of ethylketazocine in the guinea pig ileum at a concentration of 100 nM). Conditions: not given.
Type: functional, tissue-based
Procedure, shortened: (§3)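 Guinea pig ileum. Antagonist (nM, as stated on line) incubated 15 min before testing. Agonists: morphine (μ) and ethylketazocine (κ).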

Kappa-type opioid receptor (Cavia porcellus), sequence (P41144 whole entry): as above

Compound | IC50 ratio
CC(=O)O[C@@]12Cc3c([nH]c4ccccc34)[C@@H]3Oc4c(O)ccc5c4[C@@]31CCN(CC1CC1)[C@@H]2C5 | 1.8
CCOc1cccc2c3c([nH]c12)[C@@H]1Oc2c(O)ccc4c2[C@@]12CCN(CC1CC1)[C@H](C4)[C@]2(O)C3 | 0.67
Oc1ccc2c3c1O[C@H]1c4[nH]c5cc6ccccc6cc5c4C[C@@]4(O)[C@@H](C2)N(CC2CC2)CC[C@]314 | 0.91
CN1CC[C@]23c4c5ccc(O)c4O[C@H]2c2[nH]c4ccccc4c2C[C@@]3(O)[C@H]1C5 [OXYMORPHINDOLE] | 0.6
Cc1ccc2c3c([nH]c2c1)[C@@H]1Oc2c(O)ccc4c2[C@@]12CCN(CC1CC1)[C@H](C4)[C@]2(O)C3 | 1.7

What follows are molecules tested against Delta-type opioid receptor (Mus musculus) (UniProt P32300) (assay: Antagonist potency was determined as the ratio of [antagonist] to (IC50 ratio-1) for opioid receptor delta 1). Conditions: not given.
Type: functional
Procedure, shortened: as §1

Delta-type opioid receptor (Mus musculus), sequence (P32300 whole entry): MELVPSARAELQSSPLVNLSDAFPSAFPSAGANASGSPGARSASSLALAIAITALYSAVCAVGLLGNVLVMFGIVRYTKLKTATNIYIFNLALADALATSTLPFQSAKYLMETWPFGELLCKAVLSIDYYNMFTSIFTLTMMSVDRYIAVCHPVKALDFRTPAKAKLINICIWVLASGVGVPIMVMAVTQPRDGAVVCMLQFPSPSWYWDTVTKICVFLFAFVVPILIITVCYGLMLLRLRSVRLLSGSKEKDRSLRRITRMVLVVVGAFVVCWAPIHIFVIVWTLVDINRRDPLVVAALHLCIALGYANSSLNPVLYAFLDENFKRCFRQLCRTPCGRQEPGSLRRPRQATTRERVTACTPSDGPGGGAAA

Compound | Ke [nM]
CC(=O)O[C@@]12Cc3c([nH]c4ccccc34)[C@@H]3Oc4c(O)ccc5c4[C@@]31CCN(CC1CC1)[C@@H]2C5 | 2.4
CCOc1cccc2c3c([nH]c12)[C@@H]1Oc2c(O)ccc4c2[C@@]12CCN(CC1CC1)[C@H](C4)[C@]2(O)C3 | 0.57
Oc1ccc2c3c1O[C@H]1c4[nH]c5cc6ccccc6cc5c4C[C@@]4(O)[C@@H](C2)N(CC2CC2)CC[C@]314 | 27
CN1CC[C@]23c4c5ccc(O)c4O[C@H]2c2[nH]c4ccccc4c2C[C@@]3(O)[C@H]1C5 [OXYMORPHINDOLE] | 5
Cc1ccc2c3c([nH]c2c1)[C@@H]1Oc2c(O)ccc4c2[C@@]12CCN(CC1CC1)[C@H](C4)[C@]2(O)C3 | 3.5

The molecules below were run against Delta-type opioid receptor (Mus musculus) (UniProt P32300) (assay: Opioid receptor delta 1 antagonistic activity was measured by the displacement of DADLE in the mouse vas deferens at a concentration of 100 nM). Conditions: not given.
Type: functional
Procedure, shortened: (§4)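 Mouse vas deferens. Antagonist (nM, as stated on line) incubated with the preparation 15 min before testing. δ agonist [D-Ala2,D-Leu5]enkephalin.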

Compound | IC50 ratio
CC(=O)O[C@@]12Cc3c([nH]c4ccccc34)[C@@H]3Oc4c(O)ccc5c4[C@@]31CCN(CC1CC1)[C@@H]2C5 | 43
CCOc1cccc2c3c([nH]c12)[C@@H]1Oc2c(O)ccc4c2[C@@]12CCN(CC1CC1)[C@H](C4)[C@]2(O)C3 | 178
Oc1ccc2c3c1O[C@H]1c4[nH]c5cc6ccccc6cc5c4C[C@@]4(O)[C@@H](C2)N(CC2CC2)CC[C@]314 | 4.7
CN1CC[C@]23c4c5ccc(O)c4O[C@H]2c2[nH]c4ccccc4c2C[C@@]3(O)[C@H]1C5 [OXYMORPHINDOLE] | 1.6
Cc1ccc2c3c([nH]c2c1)[C@@H]1Oc2c(O)ccc4c2[C@@]12CCN(CC1CC1)[C@H](C4)[C@]2(O)C3 | 30

Each molecule was assayed against Kappa-type opioid receptor (Cavia porcellus) (UniProt P41144) (assay: Opioid receptor kappa antagonistic activity was measured by the displacement of ethylketazocine in the guinea pig ileum at a concentration of 100 nM). Conditions: not given.
Type: functional, tissue-based
Procedure, shortened: as §3

Compound | IC50 ratio
CC(=O)O[C@@]12Cc3c([nH]c4ccccc34)[C@@H]3Oc4c(O)ccc5c4[C@@]31CCN(CC1CC1)[C@@H]2C5 | 1.8
CCOc1cccc2c3c([nH]c12)[C@@H]1Oc2c(O)ccc4c2[C@@]12CCN(CC1CC1)[C@H](C4)[C@]2(O)C3 | 0.67
Oc1ccc2c3c1O[C@H]1c4[nH]c5cc6ccccc6cc5c4C[C@@]4(O)[C@@H](C2)N(CC2CC2)CC[C@]314 | 0.91
CN1CC[C@]23c4c5ccc(O)c4O[C@H]2c2[nH]c4ccccc4c2C[C@@]3(O)[C@H]1C5 [OXYMORPHINDOLE] | 0.6
Cc1ccc2c3c([nH]c2c1)[C@@H]1Oc2c(O)ccc4c2[C@@]12CCN(CC1CC1)[C@H](C4)[C@]2(O)C3 | 1.7

The molecules below were run against Opioid receptors; mu & delta (Homo sapiens) (UniProt P41143+P35372) (assay: Selectivity ratio was determined from Ke value of Opioid receptor mu 1 and Opioid receptor delta 1). Conditions: Cavia porcellus.
Type: protein assay
Procedure, shortened: (§5)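 Ratios of Ke values, μ/δ or κ/δ. Each Ke = [antagonist]/(IC50 ratio − 1). δ from DADLE in mouse vas deferens; μ (morphine) and κ (ethylketazocine) in guinea pig ileum. 15 min antagonist preincubation, n ≥ 3.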

Opioid receptors; mu & delta (Homo sapiens), sequence (P35372 whole entry, looked up): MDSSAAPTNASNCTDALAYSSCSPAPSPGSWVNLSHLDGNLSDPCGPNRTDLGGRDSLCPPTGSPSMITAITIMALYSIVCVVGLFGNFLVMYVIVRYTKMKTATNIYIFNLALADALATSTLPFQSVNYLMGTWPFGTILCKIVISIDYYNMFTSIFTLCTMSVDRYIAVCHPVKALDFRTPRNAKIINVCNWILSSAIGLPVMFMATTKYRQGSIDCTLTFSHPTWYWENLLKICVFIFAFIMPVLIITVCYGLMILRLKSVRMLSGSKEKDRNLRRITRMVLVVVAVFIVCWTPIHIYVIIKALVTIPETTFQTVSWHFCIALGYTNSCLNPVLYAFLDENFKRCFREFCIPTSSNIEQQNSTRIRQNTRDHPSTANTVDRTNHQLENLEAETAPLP
Opioid receptors; mu & delta (Homo sapiens), sequence (P41143 whole entry, looked up): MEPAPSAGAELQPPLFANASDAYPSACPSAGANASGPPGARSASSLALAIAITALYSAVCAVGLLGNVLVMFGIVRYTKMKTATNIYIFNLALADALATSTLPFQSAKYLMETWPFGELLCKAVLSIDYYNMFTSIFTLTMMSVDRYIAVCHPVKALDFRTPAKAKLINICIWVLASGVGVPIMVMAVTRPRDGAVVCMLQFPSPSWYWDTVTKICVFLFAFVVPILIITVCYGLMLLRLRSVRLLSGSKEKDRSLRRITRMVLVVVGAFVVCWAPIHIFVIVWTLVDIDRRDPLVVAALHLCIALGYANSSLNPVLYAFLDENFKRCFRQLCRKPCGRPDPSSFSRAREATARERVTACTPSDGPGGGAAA

Compound | Selectivity ratio
CC(=O)O[C@@]12Cc3c([nH]c4ccccc34)[C@@H]3Oc4c(O)ccc5c4[C@@]31CCN(CC1CC1)[C@@H]2C5 | > 111
CCOc1cccc2c3c([nH]c12)[C@@H]1Oc2c(O)ccc4c2[C@@]12CCN(CC1CC1)[C@H](C4)[C@]2(O)C3 | 24
Oc1ccc2c3c1O[C@H]1c4[nH]c5cc6ccccc6cc5c4C[C@@]4(O)[C@@H](C2)N(CC2CC2)CC[C@]314 | > 4
Cc1ccc2c3c([nH]c2c1)[C@@H]1Oc2c(O)ccc4c2[C@@]12CCN(CC1CC1)[C@H](C4)[C@]2(O)C3 | 16

What follows are molecules tested against Opioid receptors; delta & kappa (Homo sapiens) (UniProt P41145+P41143) (assay: Selectivity ratio was determined from Ke value of Opioid receptor kappa 1 and Opioid receptor delta 1). Conditions: Cavia porcellus.
Type: protein assay
Procedure, shortened: as §5

Opioid receptors; delta & kappa (Homo sapiens), sequence (P41143 whole entry, looked up): as above
Opioid receptors; delta & kappa (Homo sapiens), sequence (P41145 whole entry, looked up): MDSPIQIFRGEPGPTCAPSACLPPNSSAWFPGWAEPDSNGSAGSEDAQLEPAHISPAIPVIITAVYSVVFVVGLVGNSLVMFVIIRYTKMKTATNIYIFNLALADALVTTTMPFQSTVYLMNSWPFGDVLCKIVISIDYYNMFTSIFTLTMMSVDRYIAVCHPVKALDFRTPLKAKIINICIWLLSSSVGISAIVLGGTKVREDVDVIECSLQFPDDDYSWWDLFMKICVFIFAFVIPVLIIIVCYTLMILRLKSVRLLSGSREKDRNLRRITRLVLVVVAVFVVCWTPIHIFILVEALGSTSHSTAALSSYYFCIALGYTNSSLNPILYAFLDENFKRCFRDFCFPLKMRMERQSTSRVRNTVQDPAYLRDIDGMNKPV

Compound | Selectivity ratio
CC(=O)O[C@@]12Cc3c([nH]c4ccccc34)[C@@H]3Oc4c(O)ccc5c4[C@@]31CCN(CC1CC1)[C@@H]2C5 | > 54
Oc1ccc2c3c1O[C@H]1c4[nH]c5cc6ccccc6cc5c4C[C@@]4(O)[C@@H](C2)N(CC2CC2)CC[C@]314 | > 4
Cc1ccc2c3c([nH]c2c1)[C@@H]1Oc2c(O)ccc4c2[C@@]12CCN(CC1CC1)[C@H](C4)[C@]2(O)C3 | > 41

What follows are molecules tested against Delta-type opioid receptor (Mus musculus) (UniProt P32300) (assay: Opioid receptor delta antagonistic activity was measured by the displacement of DADLE in the mouse vas deferens at a concentration of 100 nM). Conditions: not given.
Type: functional
Procedure, shortened: as §4

Compound | IC50 ratio
CC(=O)O[C@@]12Cc3c([nH]c4ccccc34)[C@@H]3Oc4c(O)ccc5c4[C@@]31CCN(CC1CC1)[C@@H]2C5 | 43
CCOc1cccc2c3c([nH]c12)[C@@H]1Oc2c(O)ccc4c2[C@@]12CCN(CC1CC1)[C@H](C4)[C@]2(O)C3 | 178
Oc1ccc2c3c1O[C@H]1c4[nH]c5cc6ccccc6cc5c4C[C@@]4(O)[C@@H](C2)N(CC2CC2)CC[C@]314 | 4.7
CN1CC[C@]23c4c5ccc(O)c4O[C@H]2c2[nH]c4ccccc4c2C[C@@]3(O)[C@H]1C5 [OXYMORPHINDOLE] | 1.6
Cc1ccc2c3c([nH]c2c1)[C@@H]1Oc2c(O)ccc4c2[C@@]12CCN(CC1CC1)[C@H](C4)[C@]2(O)C3 | 30

Each molecule was assayed against T1, Kappa-type opioid receptor (assay: Binding affinity was measured by the displacement of [3H]- EK in guinea pig brain membrane of opioid receptor kappa). Conditions: not given.
Type: cell membranes
Procedure, shortened: as §2

Compound | Ki [nM]
CN1CC[C@]23c4c5ccc(O)c4O[C@H]2c2[nH]c4ccccc4c2C[C@@]3(O)[C@H]1C5 [OXYMORPHINDOLE] | 4470

The molecules below were run against Kappa-type opioid receptor (Cavia porcellus) (UniProt P41144) (assay: Antagonist potency was determined as the ratio of [antagonist] to (IC50 ratio-1) for Opioid receptor kappa 1). Conditions: not given.
Type: functional
Procedure, shortened: as §1

Compound | Ke [nM]
CC(=O)O[C@@]12Cc3c([nH]c4ccccc34)[C@@H]3Oc4c(O)ccc5c4[C@@]31CCN(CC1CC1)[C@@H]2C5 | > 127
Oc1ccc2c3c1O[C@H]1c4[nH]c5cc6ccccc6cc5c4C[C@@]4(O)[C@@H](C2)N(CC2CC2)CC[C@]314 | > 100
CN1CC[C@]23c4c5ccc(O)c4O[C@H]2c2[nH]c4ccccc4c2C[C@@]3(O)[C@H]1C5 [OXYMORPHINDOLE] | > 167
Cc1ccc2c3c([nH]c2c1)[C@@H]1Oc2c(O)ccc4c2[C@@]12CCN(CC1CC1)[C@H](C4)[C@]2(O)C3 | > 143

The molecules below were run against T2, Mu-type opioid receptor (Cavia porcellus, UniProt P97266) (assay: Binding affinity was measured by the displacement of [3H]- DAMGO in guinea pig brain membrane of Opioid receptor mu 1). Conditions: not given.
Type: cell membranes
Procedure, shortened: as §2

T2 sequence (P97266 whole entry): as the sequence (P97266 whole entry) above

Compound | Ki [nM]
CN1CC[C@]23c4c5ccc(O)c4O[C@H]2c2[nH]c4ccccc4c2C[C@@]3(O)[C@H]1C5 [OXYMORPHINDOLE] | 468

These molecules were tested against Mu-type opioid receptor (Cavia porcellus) (UniProt P97266) (assay: Opioid receptor mu 1 antagonistic activity was measured by the displacement of morphine in the guinea pig ileum at a concentration of 100 nM). Conditions: not given.
Type: functional, tissue-based
Procedure, shortened: as §3

Compound | IC50 ratio
CC(=O)O[C@@]12Cc3c([nH]c4ccccc34)[C@@H]3Oc4c(O)ccc5c4[C@@]31CCN(CC1CC1)[C@@H]2C5 | 1.4
CCOc1cccc2c3c([nH]c12)[C@@H]1Oc2c(O)ccc4c2[C@@]12CCN(CC1CC1)[C@H](C4)[C@]2(O)C3 | 8.3
Oc1ccc2c3c1O[C@H]1c4[nH]c5cc6ccccc6cc5c4C[C@@]4(O)[C@@H](C2)N(CC2CC2)CC[C@]314 | 0.85
CN1CC[C@]23c4c5ccc(O)c4O[C@H]2c2[nH]c4ccccc4c2C[C@@]3(O)[C@H]1C5 [OXYMORPHINDOLE] | 0.9
Cc1ccc2c3c([nH]c2c1)[C@@H]1Oc2c(O)ccc4c2[C@@]12CCN(CC1CC1)[C@H](C4)[C@]2(O)C3 | 2.8

The molecules below were run against T2, Mu-type opioid receptor (assay: Binding affinity was measured by the displacement of [3H]- DAMGO in guinea pig brain membrane of opioid receptor mu). Conditions: not given.
Type: cell membranes
Procedure, shortened: as §2

Compound | Ki [nM]
CN1CC[C@]23c4c5ccc(O)c4O[C@H]2c2[nH]c4ccccc4c2C[C@@]3(O)[C@H]1C5 [OXYMORPHINDOLE] | 468

What follows are molecules tested against Mu-type opioid receptor (Cavia porcellus) (UniProt P97266) (assay: Opioid receptor mu antagonistic activity was measured by the displacement of morphine in the guinea pig ileum at a concentration of 100 nM). Conditions: not given.
Type: functional, tissue-based
Procedure, shortened: as §3

Compound | IC50 ratio
CC(=O)O[C@@]12Cc3c([nH]c4ccccc34)[C@@H]3Oc4c(O)ccc5c4[C@@]31CCN(CC1CC1)[C@@H]2C5 | 1.4
CCOc1cccc2c3c([nH]c12)[C@@H]1Oc2c(O)ccc4c2[C@@]12CCN(CC1CC1)[C@H](C4)[C@]2(O)C3 | 8.3
Oc1ccc2c3c1O[C@H]1c4[nH]c5cc6ccccc6cc5c4C[C@@]4(O)[C@@H](C2)N(CC2CC2)CC[C@]314 | 0.85
CN1CC[C@]23c4c5ccc(O)c4O[C@H]2c2[nH]c4ccccc4c2C[C@@]3(O)[C@H]1C5 [OXYMORPHINDOLE] | 0.9
Cc1ccc2c3c([nH]c2c1)[C@@H]1Oc2c(O)ccc4c2[C@@]12CCN(CC1CC1)[C@H](C4)[C@]2(O)C3 | 2.8
